This note sets out measurements from ChEMBL document CHEMBL4049453, “Discovery of Mixed Pharmacology Melanocortin-3 Agonists and Melanocortin-4 Receptor Tetrapeptide Antagonist Compounds (TACOs) Based on the Sequence Ac-Xaa1-Arg-(pI)DPhe-Xaa4-NH2” (J Med Chem, 2017).

SMILES strings stand for the structures. Activity calls are given as the source filed them. The rule behind the calls is not given here. Non-standard residues stand in square brackets, D forms with d. Residues, ends and D or L forms follow the SMILES beside them. Bip = N[C@@H](Cc1ccc(-c2ccccc2)cc1)C(=O)O; dPhe(4-I) = N[C@H](Cc1ccc(I)cc1)C(=O)O; 2Nal = N[C@@H](Cc1ccc2ccccc2c1)C(=O)O; d2Nal = N[C@H](Cc1ccc2ccccc2c1)C(=O)O; Bta = N[C@@H](Cc1csc2ccccc12)C(=O)O

For data set [1], the target named is T1, Melanocortin receptor 4 (Mus musculus, UniProt P56450). As to the kind of experiment: Agonist activity at mouse MC4R expressed in HEK293 cells assessed as induction of cAMP accumulation after 2 hrs by alpha screen assay. In kind it is cell-based. (In general: cAMP levels reflect the balance of adenylyl cyclase and phosphodiesterase activity.)
For data set [2], the target named is T1, Melanocortin receptor 4. Description: Agonist activity at mouse MC4R expressed in HEK293 cells assessed as induction of cAMP accumulation up to 100 uM after 2 hrs by alpha screen assay relative to NDP-MSH. In kind it is cell-based. The following applies: read-out: Activity.
For data set [3], the target named is T1, Melanocortin receptor 4. Description: Agonist activity at mouse MC4R expressed in HEK293 cells assessed as induction of cAMP accumulation at 100 uM after 2 hrs by alpha screen assay relative to NDP-MSH. In kind it is cell-based. The procedure, abridged:
(§1)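 HEK293 stably expressing mouse MC1R/MC3R/MC4R/MC5R (pCDNA3). Cells in stimulation buffer (HBSS, 0.5 mM IBMX, 5 mM HEPES, 0.1% BSA, pH 7.4) at 1000 cells/μL with anti-cAMP acceptor beads. Ligand given 10−4 to 10−10 M (or 10−6 to 10−12 M) for 2 h at RT in the dark, then donor beads/biotin-cAMP lysis mix for 2 h. AlphaScreen cAMP read-out, normalized to 10−6 M NDP-MSH as 100%.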

Data set [4] addresses Melanocortin receptor 5 (Mus musculus) (UniProt P41149). Description: Agonist activity at mouse MC5R expressed in HEK293 cells assessed as induction of cAMP accumulation at 100 uM after 2 hrs by alpha screen assay relative to NDP-MSH. The format is functional, cell-based. In outline:
as §1

For data set [5], the target named is Melanocortin receptor 4 (Mus musculus) (UniProt P56450). As to the kind of experiment: Antagonist activity at mouse MC4R expressed in HEK293 cells assessed as inhibition of NDP-MSH induced-cAMP accumulation up to 10 uM after 2 hrs by alpha screen assay. In kind it is functional, cell-based. The procedure, abridged:
(§2)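 mouse MC3R or MC4R in stably transfected HEK293 cells, AlphaScreen cAMP assay (IBMX stimulation buffer, 2 h RT incubation, then 2 h with donor-bead lysis mix). […] Run in triplicate.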

For data set [6], the target named is Melanocyte-stimulating hormone receptor (Mus musculus) (UniProt Q01727). As to the kind of experiment: Agonist activity at mouse MC1R expressed in HEK293 cells assessed as induction of cAMP accumulation at 100 uM after 2 hrs by alpha screen assay relative to NDP-MSH. In kind it is functional, cell-based. The procedure, abridged:
as §1

The target of data set [7] is Melanocortin receptor 3 (Mus musculus) (UniProt P33033). Description: Antagonist activity at mouse MC3R expressed in HEK293 cells assessed as inhibition of NDP-MSH induced-cAMP accumulation up to 10 uM after 2 hrs by alpha screen assay. In kind it is functional, cell-based. In outline: as §2
Data set [8] has the same target. As to the kind of experiment: Agonist activity at mouse MC3R expressed in HEK293 cells assessed as induction of cAMP accumulation at 100 uM after 2 hrs by alpha screen assay relative to NDP-MSH. The format is functional, cell-based. In outline: as §1
Data set [9] has as its target T2, Melanocortin receptor 4 (Homo sapiens, UniProt P32245). Description: Agonist activity at human MC4R expressed in CHO cells assessed as induction of cAMP activation after 45 mins. The settings on record: 0.75 h. In kind it is cell-based.
For data set [10], the target named is T2, Melanocortin receptor 4. As to the kind of experiment: Agonist activity at human MC4R expressed in CHO cells assessed as induction of cAMP activation after 45 mins relative to alpha MSH. The format is cell-based. The following applies: 0.75 h.
The target of data set [11] is T2, Melanocortin receptor 4. Description: Antagonist activity at human MC4R expressed in CHO cells assessed as inhibition of aplha MSH-induced cAMP activation after 45 mins. The format is functional, cell-based.
Data set [12] addresses Melanocortin receptor 3 (Homo sapiens) (UniProt P41968). Description: Binding affinity to human MC3R expressed in CHO cells assessed by radioligand displacement. On the technique in general: Displacement assays read how much labelled ligand stays bound in the presence of the test substance.
The target in data set [13] is Melanocortin receptor 5 (Mus musculus) (UniProt P41149). As to the kind of experiment: Agonist activity at mouse MC5R expressed in HEK293 cells assessed as induction of cAMP accumulation up to 100 uM after 2 hrs by alpha screen assay relative to NDP-MSH. The format is functional, cell-based. The procedure, abridged:
as §1

For data set [14], the target named is Melanocortin receptor 3 (Mus musculus) (UniProt P33033). Description: Agonist activity at mouse MC3R expressed in HEK293 cells assessed as induction of cAMP accumulation up to 100 uM after 2 hrs by alpha screen assay relative to NDP-MSH. The format is functional, cell-based. In outline: as §1
Data set [15] addresses Melanocyte-stimulating hormone receptor (Mus musculus) (UniProt Q01727). Description: Agonist activity at mouse MC1R expressed in HEK293 cells assessed as induction of cAMP accumulation up to 100 uM after 2 hrs by alpha screen assay relative to NDP-MSH. In kind it is functional, cell-based. In outline: as §1

Broadly, the EC50 is the midpoint of the concentration-response curve. For orientation: Ki means a dissociation constant, usually derived from enzyme kinetics or from competition with a known ligand. By IC50 is commonly meant the concentration that inhibits the measured activity by half. Lower therefore signals inhibition by little substance.

Sequence of Melanocortin receptor 5 (Mus musculus) (P41149 whole entry): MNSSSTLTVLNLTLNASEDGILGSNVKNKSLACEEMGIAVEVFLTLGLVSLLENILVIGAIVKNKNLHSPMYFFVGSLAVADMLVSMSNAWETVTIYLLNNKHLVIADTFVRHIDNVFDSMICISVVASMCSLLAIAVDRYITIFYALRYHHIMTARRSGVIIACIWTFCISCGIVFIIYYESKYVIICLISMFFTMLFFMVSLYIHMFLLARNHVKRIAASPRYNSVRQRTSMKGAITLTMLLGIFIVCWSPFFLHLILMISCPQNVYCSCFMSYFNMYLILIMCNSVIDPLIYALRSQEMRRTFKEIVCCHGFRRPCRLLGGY
Sequence of Melanocortin receptor 4 (Mus musculus) (P56450 whole entry): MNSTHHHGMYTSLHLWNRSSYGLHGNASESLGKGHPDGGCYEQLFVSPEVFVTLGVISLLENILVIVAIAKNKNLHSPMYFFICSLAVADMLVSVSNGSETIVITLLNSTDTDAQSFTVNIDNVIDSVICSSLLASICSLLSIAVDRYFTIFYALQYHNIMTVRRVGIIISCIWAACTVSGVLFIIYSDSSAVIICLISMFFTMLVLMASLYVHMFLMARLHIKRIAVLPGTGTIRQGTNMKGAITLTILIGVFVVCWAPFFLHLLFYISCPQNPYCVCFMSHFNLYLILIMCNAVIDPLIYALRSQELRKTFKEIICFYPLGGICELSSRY
T1 sequence (P56450 whole entry): as above
Sequence of Melanocortin receptor 3 (Mus musculus) (P33033 whole entry): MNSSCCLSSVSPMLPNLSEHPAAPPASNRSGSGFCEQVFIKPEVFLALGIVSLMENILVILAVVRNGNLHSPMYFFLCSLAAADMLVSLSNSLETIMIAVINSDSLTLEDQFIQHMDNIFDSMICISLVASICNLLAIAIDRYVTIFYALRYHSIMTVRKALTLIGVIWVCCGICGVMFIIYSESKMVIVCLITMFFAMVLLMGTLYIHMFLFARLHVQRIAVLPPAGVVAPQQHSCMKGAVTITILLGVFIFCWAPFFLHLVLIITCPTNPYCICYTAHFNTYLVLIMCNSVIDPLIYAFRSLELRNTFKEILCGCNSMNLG
T2 sequence (P32245 whole entry): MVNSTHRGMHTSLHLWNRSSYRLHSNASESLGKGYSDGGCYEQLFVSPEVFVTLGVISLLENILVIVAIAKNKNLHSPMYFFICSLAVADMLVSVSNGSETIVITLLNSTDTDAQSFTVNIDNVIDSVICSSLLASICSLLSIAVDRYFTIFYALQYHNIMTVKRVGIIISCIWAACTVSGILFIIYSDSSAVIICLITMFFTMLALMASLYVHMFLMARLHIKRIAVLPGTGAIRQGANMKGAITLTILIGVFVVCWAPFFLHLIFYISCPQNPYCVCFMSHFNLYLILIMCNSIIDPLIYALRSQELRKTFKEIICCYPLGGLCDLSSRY
Sequence of Melanocyte-stimulating hormone receptor (Mus musculus) (Q01727 whole entry, looked up): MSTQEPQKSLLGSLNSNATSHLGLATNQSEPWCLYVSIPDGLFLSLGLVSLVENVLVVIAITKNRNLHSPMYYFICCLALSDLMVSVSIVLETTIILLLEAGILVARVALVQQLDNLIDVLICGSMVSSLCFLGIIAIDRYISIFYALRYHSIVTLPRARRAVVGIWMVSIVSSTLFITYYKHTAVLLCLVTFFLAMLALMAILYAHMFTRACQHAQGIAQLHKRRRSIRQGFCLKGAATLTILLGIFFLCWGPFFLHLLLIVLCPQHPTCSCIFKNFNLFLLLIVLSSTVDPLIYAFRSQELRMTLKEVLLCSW
Sequence of Melanocortin receptor 3 (Homo sapiens) (P41968 whole entry): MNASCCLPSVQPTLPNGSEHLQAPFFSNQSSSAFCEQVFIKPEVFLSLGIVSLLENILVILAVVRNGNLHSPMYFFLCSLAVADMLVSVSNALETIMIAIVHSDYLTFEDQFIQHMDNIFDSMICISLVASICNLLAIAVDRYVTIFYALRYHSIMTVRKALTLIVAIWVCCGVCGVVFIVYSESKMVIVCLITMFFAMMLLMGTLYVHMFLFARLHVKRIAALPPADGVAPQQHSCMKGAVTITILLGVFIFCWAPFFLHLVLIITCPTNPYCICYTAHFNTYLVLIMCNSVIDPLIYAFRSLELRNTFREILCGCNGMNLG

Consider `CC(=O)N[C@@H](CCCNC(=N)N)C(=O)N[C@@H](CCCNC(=N)N)C(=O)N[C@H](Cc1ccc(I)cc1)C(=O)N[C@H](Cc1ccc2ccccc2c1)C(N)=O`, for which the EC50 in data set [1] is more than 100 µM. Also, the Emax in data set [2] was less than 20%.
With `CC(=O)N[C@@H](Cc1csc2ccccc12)C(=O)N[C@@H](CCCNC(=N)N)C(=O)N[C@H](Cc1ccc(I)cc1)C(=O)N[C@H](Cc1ccc2ccccc2c1)C(N)=O`, the Activity in [3] turned out to be 38%; in data set [4], 41%; in [6], 36%; in [8] it was 34%. In addition, the inhibition entry in data set [5] and in data set [7] was “inactive” each time.
With `N=C(N)NCCC[C@H](NC(=O)[C@@H](Cc1ccc(I)cc1)NC(=O)[C@@H]1Cc2ccccc2CN1)C(=O)N[C@@H](Cc1c[nH]c2ccccc12)C(N)=O`, the Activity in data set [9] was determined as 0.3 nM. Also, the Emax in [10] was more than 35%. Further, the inhibitory constant (Ki) in data set [11] is 0.79 nM. In addition, the Kb in [11] (read-out: pA2 (converted)) was 0.794 nM. In data set [12], this compound came in with an IC50 of 75 nM.
Take `CC(=O)N[C@@H](Cc1ccc2ccccc2c1)C(=O)N[C@@H](CCCNC(=N)N)C(=O)N[C@H](Cc1ccc(I)cc1)C(=O)N[C@@H](Cc1ccc2ccccc2c1)C(N)=O` (Ac-[2Nal]R[dPhe(4-I)][2Nal]-NH2): the inhibition result in data set [5] and in [7] was “inactive” each time. Further, the Emax in [2] was less than 20%. In [8], the Activity was determined as 39%.
With `CC(=O)N[C@@H](Cc1ccc(-c2ccccc2)cc1)C(=O)N[C@@H](CCCNC(=N)N)C(=O)N[C@H](Cc1ccc(I)cc1)C(=O)N[C@@H](Cc1ccc(-c2ccccc2)cc1)C(N)=O` (Ac-[Bip]R[dPhe(4-I)][Bip]-NH2), the inhibition result in data set [5] and in [7] was “inactive” throughout. Moreover, the Activity in data set [13], in data set [14] and in [15] was less than 20% each time.
Consider `CC(=O)N[C@H](Cc1ccc2ccccc2c1)C(=O)N[C@@H](CCCNC(=N)N)C(=O)N[C@H](Cc1ccc(I)cc1)C(=O)N[C@@H](Cc1csc2ccccc12)C(N)=O` (Ac-[d2Nal]R[dPhe(4-I)][Bta]-NH2), for which the Activity in data set [13] was less than 20%.
Consider `CC(=O)N[C@H](Cc1ccc2ccccc2c1)C(=O)N[C@@H](CCCNC(=N)N)C(=O)N[C@H](Cc1ccc(I)cc1)C(=O)NC(Cc1ccccc1)C(N)=O` (stereo in doubt), for which the Activity in [13] and in data set [14] was less than 20% in each case. The Emax in data set [2] was less than 20%.
